Experimental data as given in ChEMBL document CHEMBL1137710, “Synthesis and in vitro antitumor activity of new quinoxaline derivatives” (2009).

Legend:
Type in all cases: functional
M14 = experiment: Growth inhibition of human M14 cells after 48 hrs by sulforhodamine B assay; details: M14, 48 h
Procedure, shortened: (§1)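 NCI 60-human-tumor-cell-line panel, with compounds tested over a 5-log dose range. Values are taken from dose-response curves as log10 molar concentrations: GI50 is 50% net growth inhibition, TGI is total growth inhibition, and LC50 is 50% net cell death.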

SK-MEL-28 = experiment: Growth inhibition of human SK-MEL-28 cells after 48 hrs by sulforhodamine B assay; details: SK-MEL-28, 48 h; procedure, shortened: as §1
U-251 = experiment: Growth inhibition of human U251 cells after 48 hrs by sulforhodamine B assay; details: U-251, 48 h
Procedure, shortened: (§2)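 Run in the NCI 60-human-tumour-cell-line panel, tested over a 5-log dose range. Dose–response curves gave three values per cell line, each as a log10 molar concentration: GI50 (50% inhibition of net cell growth), TGI (total inhibition of net growth) and LC50 (50% net cell death). The mean graph midpoint is the arithmetic mean over all lines, with insensitive lines entered at the highest concentration tested.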

OVCAR-4 = experiment: Growth inhibition of human OVCAR4 cells after 48 hrs by sulforhodamine B assay; details: OVCAR-4, 48 h; procedure, shortened: as §1
PC-3 = experiment: Growth inhibition of human PC3 cells after 48 hrs by sulforhodamine B assay; details: PC-3, 48 h; procedure, shortened: as §1
NCI-H322M = experiment: Growth inhibition of human NCI-H322M cells after 48 hrs by sulforhodamine B assay; procedure, shortened: as §1
IGROV-1 = experiment: Growth inhibition of human IGROV1 cells after 48 hrs by sulforhodamine B assay; details: IGROV-1, 48 h; procedure, shortened: as §1
SNB-19 = experiment: Growth inhibition of human SNB19 cells after 48 hrs by sulforhodamine B assay; details: SNB-19, 48 h; procedure, shortened: as §2
K562 = experiment: Growth inhibition of human K562 cells after 48 hrs by sulforhodamine B assay; details: K562, 48 h; procedure, shortened: as §1
SF-268 [1] = experiment: Anticancer activity against human SF268 cells assessed as cell growth at 100 uM after 48 hrs by sulforhodamine B assay; details: SF-268, 48 h, read-out: Activity
[2] = Growth inhibition of human […] cells after 48 hrs by sulforhodamine B assay; procedure, shortened: as §1
HL-60(TB) = experiment: Growth inhibition of human HL-60(TB) cells after 48 hrs by sulforhodamine B assay; details: HL-60, 48 h
Procedure, shortened: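 Tested only on compounds active in a three-line prescreen, in the NCI 60-human-tumour-cell-line panel over a 5-log dose range. Values come from dose–response curves as log10 molar GI50, the concentration inhibiting 50% net cell growth. Log10 TGI (total growth inhibition) and log10 LC50 (50% net cell death) were derived too. Mean graph midpoints include insensitive lines at the highest concentration tested.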

NCI/ADR-RES = experiment: Growth inhibition of human NCI/ADR-RES cells after 48 hrs by sulforhodamine B assay; procedure, shortened: as §1
[3] = Growth inhibition of human Hs 578T cells after 48 hrs by sulforhodamine B assay; procedure, shortened: as §1
SF-268 [4] = experiment: Growth inhibition of human SF268 cells after 48 hrs by sulforhodamine B assay; details: SF-268, 48 h; procedure, shortened: as §1
OVCAR-3 = experiment: Growth inhibition of human OVCAR-3 cells after 48 hrs by sulforhodamine B assay; details: OVCAR-3, 48 h; procedure, shortened: as §1
CAKI-1 = experiment: Growth inhibition of human Caki1 cells after 48 hrs by sulforhodamine B assay; details: CAKI-1, 48 h; procedure, shortened: as §1
786-0 = experiment: Growth inhibition of human 786-0 cells after 48 hrs by sulforhodamine B assay; details: 786-0, 48 h; procedure, shortened: as §1
UACC-62 = experiment: Growth inhibition of human UACC62 cells after 48 hrs by sulforhodamine B assay; details: UACC-62, 48 h; procedure, shortened: as §2
MCF7 [5] = experiment: Growth inhibition of human MCF7 cells after 48 hrs by sulforhodamine B assay; details: MCF7, 48 h; procedure, shortened: as §1
MDA-MB-435 = experiment: Growth inhibition of human MDA-MB-435 cells after 48 hrs by sulforhodamine B assay; details: MDA-MB-435, 48 h; procedure, shortened: as §1
LOX IMVI = experiment: Growth inhibition of human LOXIMVI cells after 48 hrs by sulforhodamine B assay; procedure, shortened: as §1
NCI-H522 = experiment: Growth inhibition of human NCI-H522 cells after 48 hrs by sulforhodamine B assay; details: NCI-H522, 48 h; procedure, shortened: as §1
HOP-62 = experiment: Growth inhibition of human HOP62 cells after 48 hrs by sulforhodamine B assay; details: HOP-62, 48 h; procedure, shortened: as §1
UO-31 = experiment: Growth inhibition of human UO31 cells after 48 hrs by sulforhodamine B assay; details: UO-31, 48 h; procedure, shortened: as §2
NCI-H460 = experiment: Anticancer activity against human NCI-H460 cells assessed as cell growth at 100 uM after 48 hrs by sulforhodamine B assay; details: NCI-H460, 48 h, read-out: Activity
OVCAR-8 = experiment: Growth inhibition of human OVCAR8 cells after 48 hrs by sulforhodamine B assay; details: OVCAR-8, 48 h; procedure, shortened: as §1
MCF7 [6] = experiment: Anticancer activity against human MCF7 cells assessed as cell growth at 100 uM after 48 hrs by sulforhodamine B assay; details: MCF7, 48 h, read-out: Activity
SW-620 = experiment: Growth inhibition of human SW620 cells after 48 hrs by sulforhodamine B assay; details: SW-620, 48 h; procedure, shortened: as §2
[7] = read-out: pLC50 (the source's name) (converted)

Nc1cc(N)c2nc(-c3ccccc3)c(Sc3ccc(Cl)c(Cl)c3)nc2c1 showed a GI50 (M14) of 32.4 µM, a CC50 (M14; [7]) of over 100 µM and a TGI (M14; read-out: pTGI (converted)) of over 100 µM. The GI50 (SK-MEL-28) was 13.8 µM, the CC50 (SK-MEL-28; [7]) was over 100 µM and the TGI (SK-MEL-28; read-out: pTGI (converted)) was 57.5 µM. It also gave a GI50 (U-251) of 10.2 µM, an LC50 (50% net cell kill) (U-251) of over 100 µM and a TGI (U-251; read-out: pTGI (converted)) of over 100 µM. It also gave a GI50 (OVCAR-4) of 20 µM, a CC50 (OVCAR-4; [7]) of over 100 µM and a TGI (OVCAR-4; read-out: pTGI (converted)) of over 100 µM. For the same molecule, the GI50 (PC-3) was 3.47 µM, the CC50 (PC-3; [7]) was over 100 µM and the TGI (PC-3; read-out: pTGI (converted)) was 15.5 µM. For the same molecule, the GI50 (NCI-H322M) was 7.08 µM, the LC50 (NCI-H322M) was over 100 µM and the TGI (NCI-H322M; read-out: pTGI (converted)) was 35.5 µM. It also gave a GI50 (IGROV-1) of 2.95 µM, a CC50 (IGROV-1; [7]) of over 100 µM and a TGI (IGROV-1; read-out: pTGI (converted)) of 27.5 µM. For the same molecule, the GI50 (SNB-19) was 17 µM, the LC50 (SNB-19) was over 100 µM and the TGI (SNB-19; read-out: pTGI (converted)) was 57.5 µM. For the same molecule, the GI50 (K562) was 15.8 µM, the LC50 (K562) was over 100 µM and the TGI (K562; read-out: pTGI (converted)) was over 100 µM. For the same molecule, the growth at 100 µM (SF-268 [1]) was 11%, the GI50 [2] was 3.8 µM and the LC50 [2] was over 100 µM. It also gave a TGI ([2]; read-out: pTGI (converted)) of 31.6 µM, a GI50 (HL-60(TB)) of 7.94 µM and an LC50 (HL-60(TB)) of over 100 µM. For the same molecule, the TGI (HL-60(TB); read-out: pTGI (converted)) was over 100 µM, the GI50 (NCI/ADR-RES) was 19.1 µM and the CC50 (NCI/ADR-RES; [7]) was over 100 µM. For the same molecule, the TGI (NCI/ADR-RES; read-out: pTGI (converted)) was 60.3 µM, the GI50 [3] was 30.2 µM and the CC50 [3, 7] was over 100 µM. It also gave a TGI ([3]; read-out: pTGI (converted)) of over 100 µM, a GI50 (SF-268 [4]) of 13.8 µM and an LC50 (SF-268 [4]) of over 100 µM. For the same molecule, the TGI (SF-268 [4]; read-out: pTGI (converted)) was 51.3 µM, the GI50 (OVCAR-3) was 11.7 µM and the CC50 (OVCAR-3; [7]) was over 100 µM. The TGI (OVCAR-3; read-out: pTGI (converted)) was 46.8 µM, the GI50 (CAKI-1) was 15.1 µM and the CC50 (CAKI-1; [7]) was 89.1 µM. For the same molecule, the TGI (CAKI-1; read-out: pTGI (converted)) was 37.2 µM, the GI50 (786-0) was 23.4 µM and the CC50 (786-0; [7]) was over 100 µM. The TGI (786-0; read-out: pTGI (converted)) was 61.7 µM, the GI50 (UACC-62) was 6.76 µM and the CC50 (UACC-62; [7]) was over 100 µM. For the same molecule, the TGI (UACC-62; read-out: pTGI (converted)) was 42.7 µM, the GI50 (MCF7 [5]) was 5.25 µM and the CC50 (MCF7 [5]; [7]) was over 100 µM. It also gave a TGI (MCF7 [5]; read-out: pTGI (converted)) of 38 µM, a GI50 (MDA-MB-435) of 18.2 µM and a CC50 (MDA-MB-435; [7]) of over 100 µM. The TGI (MDA-MB-435; read-out: pTGI (converted)) was 60.3 µM, the GI50 (LOX IMVI) was 7.41 µM and the LC50 (LOX IMVI) was 72.4 µM. It also gave a TGI (LOX IMVI; read-out: pTGI (converted)) of 24.5 µM, a GI50 (NCI-H522) of 7.59 µM and an LC50 (NCI-H522) of over 100 µM. For the same molecule, the TGI (NCI-H522; read-out: pTGI (converted)) was 33.9 µM, the GI50 (HOP-62) was 12.3 µM and the LC50 (HOP-62) was over 100 µM. For the same molecule, the TGI (HOP-62; read-out: pTGI (converted)) was 77.6 µM, the GI50 (UO-31) was 3.8 µM and the CC50 (UO-31; [7]) was over 100 µM. The TGI (UO-31; read-out: pTGI (converted)) was over 100 µM, the growth at 100 µM (NCI-H460) was 0% and the GI50 (OVCAR-8) was 24.5 µM. The CC50 (OVCAR-8; [7]) was over 100 µM, the TGI (OVCAR-8; read-out: pTGI (converted)) was over 100 µM and the growth at 100 µM (MCF7 [6]) was 12%. The GI50 (SW-620) was 20.9 µM, the CC50 (SW-620; [7]) was over 100 µM and the TGI (SW-620; read-out: pTGI (converted)) was 83.2 µM.
